Assays:
Homo sapiens = species on record: Homo sapiens; assay: Selectivity index, ratio of IC50 for recombinant human MAO-A by IC50 for recombinant human MAO-B
Procedure, shortened: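 IC50 values for MAO-A and MAO-B taken from kynuramine fluorescence assays (0.003–100 µM inhibitor, 20 min at 37 °C) and fitted by one-site competition. Triplicate means. Index is IC50(MAO-A)/IC50(MAO-B).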

[1] = target: T1, Amine oxidase [flavin-containing] A (Homo sapiens, UniProt P21397); assay: Inhibition of recombinant human MAO-A at 100 uM using kynuramine as substrate after 20 mins by fluorescence spectrophotometric analysis
T1 sequence (P21397 whole entry): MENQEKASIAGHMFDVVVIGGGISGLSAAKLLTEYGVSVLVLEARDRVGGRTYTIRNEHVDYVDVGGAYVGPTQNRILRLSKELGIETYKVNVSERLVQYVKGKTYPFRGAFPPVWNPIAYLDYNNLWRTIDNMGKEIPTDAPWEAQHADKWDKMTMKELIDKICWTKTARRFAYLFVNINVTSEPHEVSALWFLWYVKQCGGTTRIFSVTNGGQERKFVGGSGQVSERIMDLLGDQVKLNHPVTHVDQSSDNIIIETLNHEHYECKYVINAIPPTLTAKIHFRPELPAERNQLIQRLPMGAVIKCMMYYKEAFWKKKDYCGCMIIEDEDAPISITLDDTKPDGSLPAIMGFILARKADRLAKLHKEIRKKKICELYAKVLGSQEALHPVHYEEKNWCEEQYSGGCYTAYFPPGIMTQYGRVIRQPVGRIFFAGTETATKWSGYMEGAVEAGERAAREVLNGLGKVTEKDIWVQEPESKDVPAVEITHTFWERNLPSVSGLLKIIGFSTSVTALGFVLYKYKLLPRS
Procedure, shortened: (§1)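 Recombinant human enzyme from insect-cell microsomes, MAO-A 0.0075 or MAO-B 0.015 mg protein/mL, in 100 mM potassium phosphate pH 7.4 made isotonic with KCl. Kynuramine 50 µM, inhibitor up to 100 µM, DMSO 4% final. 20 min at 37 °C, stopped with 2 N NaOH. 4-Hydroxyquinoline read by fluorescence (ex 310/em 400 nm) against a calibration curve.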

[2] = target: T2, Amine oxidase [flavin-containing] B (Homo sapiens, UniProt P27338); assay: Inhibition of recombinant human MAO-B using kynuramine as substrate after 20 mins by fluorescence spectrophotometric analysis
T2 sequence (P27338 whole entry): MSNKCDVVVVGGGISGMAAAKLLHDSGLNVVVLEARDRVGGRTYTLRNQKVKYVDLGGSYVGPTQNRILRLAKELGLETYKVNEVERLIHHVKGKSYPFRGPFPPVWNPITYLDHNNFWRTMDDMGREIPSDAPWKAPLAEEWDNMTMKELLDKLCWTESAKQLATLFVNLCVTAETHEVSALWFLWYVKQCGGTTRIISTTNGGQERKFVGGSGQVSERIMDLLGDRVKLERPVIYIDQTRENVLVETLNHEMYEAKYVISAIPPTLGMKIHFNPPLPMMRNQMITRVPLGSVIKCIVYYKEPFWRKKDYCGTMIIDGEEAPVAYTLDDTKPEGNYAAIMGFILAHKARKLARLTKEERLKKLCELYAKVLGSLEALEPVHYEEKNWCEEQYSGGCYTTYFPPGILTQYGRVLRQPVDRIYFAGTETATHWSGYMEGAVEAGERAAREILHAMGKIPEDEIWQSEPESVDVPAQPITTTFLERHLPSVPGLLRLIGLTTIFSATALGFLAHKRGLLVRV

[3] = target: T2, Amine oxidase [flavin-containing] B; assay: Competitive inhibition of recombinant human MAO-B using kynuramine as substrate after 20 mins by Lineweaver-Burk plot analysis
Procedure, shortened: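 Human MAO-B (insect-cell microsome, 0.015 mg/mL final) in 100 mM potassium phosphate pH 7.4 made isotonic with KCl. Six Lineweaver-Burk plots: one without inhibitor and five at 1/4, 1/2, 3/4, 1 and 1 1/4 × IC50. Kynuramine 15–250 µM, eight levels per plot. 20 min at 37 °C, NaOH stop, 4-hydroxyquinoline fluorescence. Ki taken from slopes plotted against inhibitor concentration.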

[4] = target: T2, Amine oxidase [flavin-containing] B; assay: Reversible inhibition of recombinant human MAO-B using kynuramine as substrate assessed as recovery of enzyme activity at 4 times IC50 preincubated for 15 mins followed by dialysis for 24 hrs and subsequent addition of substrate measured after 20 mins by fluorescence spectrophotometric analysis relative to control; design: scale not given: the % may be the effect or the level left
Procedure, shortened: (§2)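 Pre-incubated 15 min at 37 °C, then dialysed 24 h at 4 °C (10 kDa cut-off) with buffer changes at 3 and 7 h. Diluted twofold with kynuramine (50 µM final), run 20 min at 37 °C, read by fluorescence. Triplicate; activity relative to inhibitor-free dialysed control.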

[5] = target: T2, Amine oxidase [flavin-containing] B; assay: Inhibition of recombinant human MAO-B using kynuramine as substrate assessed as enzyme activity recovered after 20 mins by fluorescence spectrophotometric analysis; design: scale not given: the % may be the effect or the level left; procedure, shortened: as §2
[6] = target: T2, Amine oxidase [flavin-containing] B; assay: Inhibition of recombinant human MAO-B at 100 uM using kynuramine as substrate after 20 mins by fluorescence spectrophotometric analysis; procedure, shortened: as §1

SMILES | Ratio IC50 (Homo sapiens) | inhibition (INH) [1] | IC50 [2] [nM] | Ki [3] [nM] | Activity [4] [%] | Activity [5] [%] | inhibition (INH) [6]
Oc1nc(SCCOc2ccccc2)nc2ccccc12 | > 81 | Not Active | 1240 | – | – | – | –
O=c1[nH]c(SCc2cccc(Br)c2)nc2ccccc12 | > 481 | Not Active | 208 | – | – | – | –
O=c1[nH]c(SCc2ccc(C(F)(F)F)cc2)nc2ccccc12 | > 143 | Not Active | 700 | – | – | – | –
O=c1[nH]c(SCCCc2ccccc2)nc2ccccc12 | > 17 | Not Active | 5990 | – | – | – | –
O=C(CSc1nc(O)c2ccccc2n1)c1ccccc1 | > 3.1 | Not Active | 31800 | – | – | – | –
O=c1[nH]c(SCc2ccc(I)cc2)nc2ccccc12 | – | Not Active | – | – | – | – | Not Active
O=c1[nH]c(SCc2ccncc2)nc2ccccc12 | – | Not Active | – | – | – | – | Not Active

Other lines, results leading:

Ratio IC50 (Homo sapiens) | inhibition (INH) [1] | IC50 [2] [nM] | Ki [3] [nM] | Activity [4] [%] | Activity [5] [%] | inhibition (INH) [6] | SMILES
> 435 | Not Active | 230 | – | – | – | – | Oc1nc(SCc2cccc(Cl)c2)nc2ccccc12
> 40 | Not Active | 2500 | – | – | – | – | Oc1nc(SCc2cccc(F)c2)nc2ccccc12
> 128 | Not Active | 779 | – | – | – | – | O=c1[nH]c(SCc2ccc(Br)cc2)nc2ccccc12
> 207 | Not Active | 482 | – | – | – | – | Oc1nc(SCc2ccc(Cl)cc2)nc2ccccc12
> 177 | Not Active | 566 | – | – | – | – | O=c1[nH]c(SCc2ccc(F)cc2)nc2ccccc12
> 704 | Not Active | 142 | 68 | 108 | 46 | – | O=c1[nH]c(SCc2cccc(I)c2)nc2ccccc12
> 33 | Not Active | 3030 | – | – | – | – | O=c1[nH]c(SCc2ccccc2)nc2ccccc12
